In the array DNA melting data of Ke et al. (doi:10.1101/2024.01.08.574731):

How the values were obtained:
[1] = folding enthalpy; higher = less favourable; fluorescence melt of hairpins on a sequencing array, two-state fit; details: sodium 0.088 M
Method in brief: (§1)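 Folding enthalpy and melting temperature were estimated with bootstrapped two-state fits and combined across four replicates by inverse-variance weighting, with fitted temperatures raised by 9.35 °C to match UV melts. The data were Cy3 fluorescence of library hairpins, with annealed Cy3 and quencher oligos, on a sequenced MiSeq flow cell in 50 mM Na-HEPES pH 8.0, 25 mM NaCl, imaged in 2.5 °C steps up to 60 °C and normalised to pre-quench Cy3 and control constructs.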

[2] = melting temperature; fluorescence melt of hairpins on a sequencing array, two-state fit, raised by 9.35 °C to match UV melts; details: sodium 0.088 M
Method in brief: as §1

**Q.** What does the source list for GGTGCCGAAAGGCCGACC ((((((....)))..)))?
**A.** folding enthalpy [1]: -14.1 kcal/mol; Tm [2]: 41.9 °C

**Q.** Which results are given for GGCTCTGGAAACAAAGCC ((((.((....)).))))?
**A.** folding enthalpy [1]: -29.9 kcal/mol; Tm [2]: 38 °C

**Q.** What does the source list for GCTGCCGAAAGGCGGAGC ((((((....)))..)))?
**A.** folding enthalpy [1]: -12.6 kcal/mol; Tm [2]: 51.3 °C

**Q.** With GGGGCCGAAAGGCAGCCC ((((((....)))..))) as the sequence, how does the folding enthalpy [1] read?
**A.** -14.6 kcal/mol

**Q.** And the Tm [2]?
**A.** 54 °C

**Q.** Which folding enthalpy [1] does the source give for GCGCGGCGAAAGCCCCGC (((.(((....))).))) here?
**A.** -37.7 kcal/mol

**Q.** What about the Tm [2] of the same sequence?
**A.** 59.4 °C

**Q.** For GCTAGGGGAAACTCTGGC ((.((.(....).)).)), which folding enthalpy [1] is on record?
**A.** -23.9 kcal/mol

**Q.** And the Tm [2]?
**A.** 32.9 °C

**Q.** For GTGCGCGAAAGCGGACAC ((((((....)))..))), which folding enthalpy [1] is on record?
**A.** -11.1 kcal/mol

**Q.** What about the Tm [2] of the same sequence?
**A.** 63.7 °C

**Q.** What does the source list for GTCGACGGAAACGTCAAC ((.((((....)))).))?
**A.** folding enthalpy [1]: -15.6 kcal/mol; Tm [2]: 43.5 °C

**Q.** For ACCAGGAAACTGGT (((((....))))), which folding enthalpy [1] is on record?
**A.** -21.4 kcal/mol

**Q.** What about the Tm [2] of the same sequence?
**A.** 49.2 °C

**Q.** Which results are given for GATCCCACTCGGGATC ((((((....))))))?
**A.** folding enthalpy [1]: -38.1 kcal/mol; Tm [2]: 61.8 °C

**Q.** With GCCATCGGAAACAATGGC (((((.(....).))))) as the sequence, how does the folding enthalpy [1] read?
**A.** -29.6 kcal/mol

**Q.** What about the Tm [2] of the same sequence?
**A.** 44.7 °C

**Q.** Which folding enthalpy [1] does the source give for GCGTGGCCGAAAGGCCGC (((..(((....)))))) here?
**A.** -9.18 kcal/mol

**Q.** What about the Tm [2] of the same sequence?
**A.** 57.2 °C

**Q.** For GGGCTTGGAAACGAGCTC (.(((.(....).))).), which folding enthalpy [1] is on record?
**A.** -29.7 kcal/mol

**Q.** What about the Tm [2] of the same sequence?
**A.** 42 °C

**Q.** For GTGGATGGAAACATTCGC (.(.(((....))).).), which folding enthalpy [1] is on record?
**A.** -28.4 kcal/mol

**Q.** What about the Tm [2] of the same sequence?
**A.** 34.9 °C

**Q.** Which folding enthalpy [1] does the source give for GTGCTACGAAAGTATCAC (((.(((....))).))) here?
**A.** -35.5 kcal/mol

**Q.** And the Tm [2]?
**A.** 44.6 °C

**Q.** For GCAACCGAAAGGTGGTGC ((((((....)))..))), which folding enthalpy [1] is on record?
**A.** -20.8 kcal/mol

**Q.** What about the Tm [2] of the same sequence?
**A.** 48.6 °C

**Q.** With GGATTGCGAAAGCATTCC (((.(((....))).))) as the sequence, how does the folding enthalpy [1] read?
**A.** -36.2 kcal/mol

**Q.** What about the Tm [2] of the same sequence?
**A.** 52.8 °C

**Q.** What does the source list for GGCGCCGAAAGGCCGGCC ((((((....)))..)))?
**A.** folding enthalpy [1]: -17.2 kcal/mol; Tm [2]: 58.7 °C

**Q.** With GATCGTAAGTACGATC ((((((....)))))) as the sequence, how does the folding enthalpy [1] read?
**A.** -32.9 kcal/mol

**Q.** What about the Tm [2] of the same sequence?
**A.** 53.3 °C

**Q.** Which results are given for GCAACTCCGAAAGGATGC (((..(((....))))))?
**A.** folding enthalpy [1]: -19.8 kcal/mol; Tm [2]: 38.1 °C

**Q.** With GCGTCACGAAAGTGCGC (((.(((....)))))) as the sequence, how does the folding enthalpy [1] read?
**A.** -31.1 kcal/mol

**Q.** And the Tm [2]?
**A.** 66.9 °C

**Q.** Which folding enthalpy [1] does the source give for GTTCCGGGAAACCGGAAC (((((((....))))))) here?
**A.** -30.1 kcal/mol

**Q.** And the Tm [2]?
**A.** 68.7 °C

**Q.** For GTTGACGAAAGTCATAAC ((((((....)))..))), which folding enthalpy [1] is on record?
**A.** -12.9 kcal/mol

**Q.** What about the Tm [2] of the same sequence?
**A.** 33.5 °C

**Q.** Which results are given for GATCGGGAAGCCGATC ((((((....))))))?
**A.** folding enthalpy [1]: -37.9 kcal/mol; Tm [2]: 59.6 °C

**Q.** Which results are given for GAAGAACGAAAGTTTTTC (((.(((....))).)))?
**A.** folding enthalpy [1]: -28.8 kcal/mol; Tm [2]: 36 °C

**Q.** With GTCGGCGAAAGCCAAGAC ((((((....)))..))) as the sequence, how does the folding enthalpy [1] read?
**A.** -15.2 kcal/mol

**Q.** And the Tm [2]?
**A.** 49.9 °C

**Q.** Which results are given for CGCATCGGAAACGACGCG (((.(((....))).)))?
**A.** folding enthalpy [1]: -41.2 kcal/mol; Tm [2]: 51.6 °C

**Q.** For GGTATGGGAAACCATGTC (..((((....))))..), which folding enthalpy [1] is on record?
**A.** -13.5 kcal/mol

**Q.** What about the Tm [2] of the same sequence?
**A.** 27.4 °C

**Q.** What does the source list for GAGTACGAAAGTAGTCTC ((((((....)))..)))?
**A.** folding enthalpy [1]: -23.4 kcal/mol; Tm [2]: 49.2 °C

**Q.** With GCCCCACGAAAGTGCGGC (((.(((....))).))) as the sequence, how does the folding enthalpy [1] read?
**A.** -29.6 kcal/mol

**Q.** What about the Tm [2] of the same sequence?
**A.** 54.3 °C

**Q.** Which results are given for TTGTGGAAACACAA (((((....)))))?
**A.** folding enthalpy [1]: -19.7 kcal/mol; Tm [2]: 40.4 °C

**Q.** Which folding enthalpy [1] does the source give for GCACTCGCGAAAGCGTGC (((..(((....)))))) here?
**A.** -14.7 kcal/mol

**Q.** What about the Tm [2] of the same sequence?
**A.** 50.5 °C

**Q.** For GCCAAGAAATTGGC (((((....))))), which folding enthalpy [1] is on record?
**A.** -21.6 kcal/mol

**Q.** What about the Tm [2] of the same sequence?
**A.** 52.3 °C

**Q.** For GTCTCTCGAAAGAGCGAC (((.(((....))).))), which folding enthalpy [1] is on record?
**A.** -25.6 kcal/mol

**Q.** What about the Tm [2] of the same sequence?
**A.** 46.3 °C

**Q.** What does the source list for GGTTGATCGAAAGATACC (((..(((....))))))?
**A.** folding enthalpy [1]: -8.74 kcal/mol; Tm [2]: 25.5 °C

**Q.** Which folding enthalpy [1] does the source give for GGAGTGGGAAACCGCTTC (.((.((....)).)).) here?
**A.** -25.7 kcal/mol

**Q.** What about the Tm [2] of the same sequence?
**A.** 38 °C

**Q.** Which folding enthalpy [1] does the source give for CGTATCGGAAACGACACG (((.(((....))).))) here?
**A.** -31.2 kcal/mol

**Q.** What about the Tm [2] of the same sequence?
**A.** 42.6 °C

**Q.** What does the source list for GTTGGCCGAAAGGCAAAC (((.(((....))).)))?
**A.** folding enthalpy [1]: -21.8 kcal/mol; Tm [2]: 56.8 °C
